The source made the active and inactive calls. No cut-off for these calls is given here.
Columns and labels:
Mus musculus [1] = experiment: Inhibition of 5'-TCTGACRTTCT-X-TCTTRCAGTCT-3'-induced IP10 production in C57BL/6 mouse treated 72 hrs before induction at 10 mg/kg, sc; format: functional; conditions: C57BL/6, sc, route subcutaneous
In short: (§1)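 Female C57BL/6 mice (n=3) received antagonist 10 mg/kg sc in the right flank. After 72 h, TLR9 agonist 0.25 mg/kg sc was given in the left flank. Serum was taken 2 h after agonist and cytokines/chemokines were measured by Luminex multiplex assay. Representative of at least three experiments.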

[2] = target: T1, Toll-like receptor 9 (Mus musculus) (UniProt Q9EQU3); experiment: Antagonist activity at TLR9 in mouse J774 cells assessed as inhibition of 5'-TCTGACRTTCT-X-TCTTRCAGTCT-3'-induced NF-kappaB activation pretreated for 1 hr; format: functional, cell-based
T1 sequence (whole entry): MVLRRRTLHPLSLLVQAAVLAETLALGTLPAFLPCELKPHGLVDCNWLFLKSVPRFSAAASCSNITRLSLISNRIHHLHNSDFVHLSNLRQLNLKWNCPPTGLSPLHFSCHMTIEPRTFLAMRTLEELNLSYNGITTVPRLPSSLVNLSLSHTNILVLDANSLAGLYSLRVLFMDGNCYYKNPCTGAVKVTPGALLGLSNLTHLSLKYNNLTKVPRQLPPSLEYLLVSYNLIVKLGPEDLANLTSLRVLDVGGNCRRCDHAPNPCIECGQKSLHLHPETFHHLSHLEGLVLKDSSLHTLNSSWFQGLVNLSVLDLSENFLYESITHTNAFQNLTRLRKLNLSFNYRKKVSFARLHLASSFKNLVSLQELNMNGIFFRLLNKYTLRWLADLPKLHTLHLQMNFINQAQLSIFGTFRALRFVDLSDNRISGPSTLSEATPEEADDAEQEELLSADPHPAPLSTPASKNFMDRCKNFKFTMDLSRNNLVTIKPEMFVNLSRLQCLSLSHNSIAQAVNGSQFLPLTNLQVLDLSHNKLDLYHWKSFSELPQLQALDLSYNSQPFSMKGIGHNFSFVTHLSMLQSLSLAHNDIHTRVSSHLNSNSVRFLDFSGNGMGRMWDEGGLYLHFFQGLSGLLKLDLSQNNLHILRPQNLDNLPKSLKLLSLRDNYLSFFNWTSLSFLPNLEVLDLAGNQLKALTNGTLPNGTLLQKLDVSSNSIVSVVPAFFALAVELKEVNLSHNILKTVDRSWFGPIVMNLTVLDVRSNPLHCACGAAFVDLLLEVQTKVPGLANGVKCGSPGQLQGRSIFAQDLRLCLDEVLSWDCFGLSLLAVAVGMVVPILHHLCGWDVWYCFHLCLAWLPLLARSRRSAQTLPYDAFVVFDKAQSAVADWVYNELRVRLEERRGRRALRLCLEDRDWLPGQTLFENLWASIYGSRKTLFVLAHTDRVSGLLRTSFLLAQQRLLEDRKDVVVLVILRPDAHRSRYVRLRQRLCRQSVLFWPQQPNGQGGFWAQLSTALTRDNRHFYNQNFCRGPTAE
In short: (§2)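 J774 cells at 5×10^6 cells/well were preincubated with antagonist for 1 h. Agonist was then added: TLR9 agonist 1 µg/mL, an RNA-based TLR7/8 agonist, or LPS 100 ng/mL. Antagonist was used at 5–40 µg/mL or at the indicated agonist ratios. Nuclear extracts were taken 1 h after agonist and analysed by EMSA.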

Mus musculus [3] = experiment: Inhibition of 5'-UGCUGUUCUG-X-GUCUUGUCGU-5'-induced KC production in C57BL/6 mouse treated 72 hrs before induction at 10 mg/kg, sc; format: functional; conditions: C57BL/6, sc, route subcutaneous
In short: (§3)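 Female C57BL/6 mice, 6-8 weeks, n = 3, given antagonist 10 mg/kg sc in the right flank. After 72 h, agonist given sc in the left flank: TLR7/8 RNA agonist at 50 mg/kg or TLR9 agonist at 0.25 mg/kg. Serum collected 2 h after agonist by retro-orbital bleeding; cytokines/chemokines by mouse 20-plex Luminex bead assay.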

[4] = target: T1, Toll-like receptor 9 (Mus musculus); experiment: Antagonist activity at mouse TLR9 expressed in HEK293 cells assessed as inhibition of 5'-CTATCTGACGTTCTCTGT-3'-induced NF-kappaB activation by SEAP reporter gene assay; format: functional, cell-based
In short: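 Mouse TLR9-HEK293 cells were transfected with a SEAP reporter for 6 h. They were then stimulated for 18 h with agonist (0.25 or 0.5 µg/mL) plus increasing antagonist concentrations or set agonist:antagonist ratios. Quanti-Blue read-out, reported as % NF-κB activity with agonist alone as 100%.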

[5] = target: T1, Toll-like receptor 9 (Mus musculus); experiment: Antagonist activity in mouse J774 cells assessed as inhibition of 5'-UGCUGUUCUG-X-GUCUUGUCGU-5'-induced NF-kappaB activation
Mus musculus [6] = experiment: Inhibition of 5'-UGCUGUUCUG-X-GUCUUGUCGU-5'-induced IL10 production in C57BL/6 mouse treated 72 hrs before induction at 10 mg/kg, sc; format: functional; conditions: C57BL/6, sc, route subcutaneous; in short: as §3
Mus musculus [7] = experiment: Inhibition of 5'-UGCUGUUCUG-X-GUCUUGUCGU-5'-induced MCP1 production in C57BL/6 mouse treated 72 hrs before induction at 10 mg/kg, sc; format: functional; conditions: C57BL/6, sc, route subcutaneous; in short: as §3
[8] = target: T1, Toll-like receptor 9 (Mus musculus); experiment: Antagonist activity at TLR9 in mouse J774 cells assessed as inhibition of LPS-induced NF-kappaB activation treated 1 hr before LPS induction; format: functional, cell-based; in short: as §2
[9] = target: T1, Toll-like receptor 9 (Mus musculus); experiment: Antagonist activity at mouse TLR9 expressed in HEK293 cells assessed as inhibition of 5'-TCTGACRTTCT-X-TCTTRCAGTCT-3'-induced NF-kappaB activation pretreated for 1 hr in presence of increasing levels of 5'-TCTGACRTTCT-X-TCTTRCAGTCT-3'; format: functional, cell-based
In short: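 In mouse TLR9-HEK293 cells with SEAP reporter, a fixed 10 µg/mL antagonist was combined with increasing TLR9 agonist concentrations for 18 h. Quanti-Blue SEAP read-out of NF-κB activity.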

[10] = target: T1, Toll-like receptor 9 (Mus musculus); experiment: Antagonist activity at TLR9 in mouse J774 cells assessed as inhibition of 5'-TCTGACRTTCT-X-TCTTRCAGTCT-3'-induced NF-kappaB activation pretreated for 1 hr in presence of increasing levels of 5'-TCTGACRTTCT-X-TCTTRCAGTCT-3'; format: functional, cell-based
In short: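 Reversibility test: J774 cells were stimulated with varying doses of TLR9 agonist, with or without a fixed 10 µg/mL antagonist, for 1 h. Nuclear extracts were analysed for NF-κB by EMSA.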

B = experiment: Inhibition of 5'-TCTGTCRTTCT-X-TCTTRCTGTCT-5'-induced IL6 secretion in MRL/lpr mouse splenic B cells after 24 hrs by ELISA; format: functional, cell-based
In short: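 Splenic B cells from MRL/lpr mice, purified by B-cell isolation kit (>95% B220+), cultured at 5×10^5 cells/200 μL in RPMI-1640 with 10% FBS and penicillin/streptomycin; stimulated with 1 μg/mL TLR9 agonist with or without antagonist at 0.3, 1 or 3 μg/mL, or antagonist 3 μg/mL alone. Supernatants taken at 24 h; IL-6 by sandwich ELISA.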

Mus musculus [11] = experiment: Inhibition of 5'-TCTGACRTTCT-X-TCTTRCAGTCT-3'-induced IL10 production in C57BL/6 mouse treated 72 hrs before induction at 10 mg/kg, sc; format: functional; conditions: C57BL/6, sc, route subcutaneous; in short: as §1

CO[C@@H]1[C@H](OP(=O)(S)OC[C@H]2O[C@@H](n3ccc(N)nc3=O)C[C@@H]2OP(=O)(S)OC[C@H]2O[C@@H](n3ccc4c(=O)[nH]c(N)nc43)C[C@@H]2OP(=O)(S)OC[C@H]2O[C@@H](n3cc(C)c(=O)[nH]c3=O)C[C@@H]2OP(=O)(S)OC[C@H]2O[C@@H](n3cc(C)c(=O)[nH]c3=O)C[C@@H]2OP(=O)(S)OC[C@H]2O[C@@H](n3ccc(N)nc3=O)C[C@@H]2OP(=O)(S)OC[C@H]2O[C@@H](n3cc(C)c(=O)[nH]c3=O)C[C@@H]2OP(=O)(S)OC[C@H]2O[C@@H](n3ccc(N)nc3=O)C[C@@H]2OP(=O)(S)OC[C@H]2O[C@@H](n3cc(C)c(=O)[nH]c3=O)C[C@@H]2OP(=O)(S)OC[C@H]2O[C@@H](n3cnc4c(=O)[nH]c(N)nc43)C[C@@H]2OP(=O)(S)OC[C@H]2O[C@@H](n3cc(C)c(=O)[nH]c3=O)C[C@@H]2O)[C@@H](COP(=O)(S)O[C@H]2[C@@H](OC)[C@H](n3cnc4c(=O)[nH]c(N)nc43)O[C@@H]2COP(=O)(S)O[C@H]2C[C@H](n3cc(C)c(=O)[nH]c3=O)O[C@@H]2COP(=O)(S)O[C@H]2C[C@H](n3ccc(N)nc3=O)O[C@@H]2COP(=O)(S)O[C@H]2C[C@H](n3cc(C)c(=O)[nH]c3=O)O[C@@H]2COP(=O)(S)O[C@H]2C[C@H](n3cnc4c(N)ncnc43)O[C@@H]2COP(=O)(S)O[C@H]2C[C@H](n3cc(C)c(=O)[nH]c3=O)O[C@@H]2COP(=O)(S)O[C@@H]2C[C@@H](n3ccc(N)nc3=O)O[C@H]2CO)O[C@H]1n1cnc2c(N)ncnc21 (some centres not stated)
inhibition in vivo at 10 mg/kg (Mus musculus [1]): ≥ 50%
Activity [2]: Dose-dependent effect
inhibition in vivo at 10 mg/kg (Mus musculus [3]): ≥ 50%
Activity [4]: Active
Activity [5]: Dose-dependent effect
inhibition in vivo at 10 mg/kg (Mus musculus [6]): ≥ 50%
inhibition in vivo at 10 mg/kg (Mus musculus [7]): ≥ 50%
Activity [8]: inactive
Activity [9]: inactive
Activity [10]: inactive
Activity (B): Dose-dependent effect
inhibition in vivo at 10 mg/kg (Mus musculus [11]): ≥ 50%

Source: ChEMBL document CHEMBL1140884, “Oligodeoxyribonucleotide-based antagonists for Toll-like receptors 7 and 9” (2009)
